Source: paper PMC6904115 (Neuropharmacology, 2019)
“Also recorded” adds a separate entry of the source.

Key:
Y1 receptor [1] = biological target: T1, Y1 receptor (Rattus norvegicus, UniProt P21555); experiment: Y1 receptor internalization; assay type: cell-based; conditions: for Y1 receptor internalization / NPY release by chemical stimulus, summary: spinal cord slices
T1 sequence (P21555 1-382): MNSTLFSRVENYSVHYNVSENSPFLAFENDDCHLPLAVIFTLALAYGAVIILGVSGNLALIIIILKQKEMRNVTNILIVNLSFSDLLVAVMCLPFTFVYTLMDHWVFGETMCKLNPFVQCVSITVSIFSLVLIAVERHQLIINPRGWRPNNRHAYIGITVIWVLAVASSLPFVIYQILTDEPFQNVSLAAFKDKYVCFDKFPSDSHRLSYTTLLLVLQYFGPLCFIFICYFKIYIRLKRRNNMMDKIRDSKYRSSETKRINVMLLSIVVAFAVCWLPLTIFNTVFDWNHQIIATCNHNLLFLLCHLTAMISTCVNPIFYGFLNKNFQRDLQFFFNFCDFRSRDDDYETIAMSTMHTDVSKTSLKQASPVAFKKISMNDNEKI

[2] = system: substance P release in the dorsal horn; conditions: ref Chen et al., cited from earlier work
Y1 receptor [3] = biological target: T1, Y1 receptor; assay type: cell-based; conditions: with 100 nM NPY; each inhibitor 10 μM; 35 °C, 10 min
Y1 receptor [4] = biological target: T1, Y1 receptor; experiment: Y1 receptor internalization induced by capsaicin stimulation of the dorsal root; assay type: cell-based
Method in brief: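 Rat lumbar (L2-L4) slices, 400 μm, keeping one >8 mm dorsal root; recovered 1 h at 35 °C in aCSF (5 mM KCl). Root sealed with grease into side compartment of aCSF + 1 μM capsaicin, 10 min, while slice superfused at 35 °C; 10 min further superfusion, immersion-fixed, 25 μm cryosections, Y1 antiserum 1:500, confocal. Ipsilateral vs contralateral; repeated-measures 2-way ANOVA, Holm-Sidak.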

[5] = system: opioid release in spinal cord slices; conditions: cited from earlier work
[6] = system: inhibitory interneurons in the dorsal horn; conditions: four classes of inhibitory interneurons; ref Polgar et al. (2013); cited from earlier work
MOR = conditions: ref Song and Marvizon, 2003a; cited from earlier work
NK1R = conditions: compared with endogenous opioids; ref Marvizon et al., 2003b; cited from earlier work
Y1 receptor [7] = biological target: T1, Y1 receptor; assay type: cell-based

Compound: O=C(Nc1ncnc2c1ncn2[C@@H]1O[C@@H]2COP(=O)(O)OC2C1O)c1ccccc1 (stereo in doubt) [6-Bnz-cAMP, 6-benzoyl-3′,5′-cyclic monophosphate]
- Y1 receptor internalization by protein kinase A activator (Y1 receptor [1]; 10 nM, 60 min, 35 °C): induced a substantial amount of Y1 receptor internalization
- Y1 receptor internalization / NPY release by chemical stimulus, summary (Y1 receptor [1]): induced Y1 receptor internalization

Compound: Nc1ncnc2c1nc(Br)n2[C@@H]1O[C@@H]2COP(=O)(O)O[C@H]2[C@H]1O [8-Br-cAMP, 8-bromoadenosine-3′,5′-cyclic monophosphate]
- substance P release by cell-permeable cAMP analogs ([2]; dorsal horn, 2018): induce substance P release

Compound: CC(N)C(=O)N1CCCC1C#N (stereo not drawn) [Ala-Pyrr-CN, alanine-pyrrolidine-nitrile]
- effect on NPY-induced Y1 receptor internalization (Y1 receptor [3]): did not significantly increase NPY-induced Y1 receptor internalization

Compound: CC1(C)C(=O)N=C2C1=C(O)C(=O)c1ccccc12 [BVT948, 4-hydroxy-3,3-dimethyl-2H-benz[g]indole-2,5(3H)-dione]
- Y1 receptor internalization after BVT948 preincubation and NMDA+D-Ser (Y1 receptor [1]; 10 μM BVT948 60 min, then 10 μM NMDA + D-serine 2 min, 8 min aCSF): also released NPY
- substance P release by BVT948 ([2]; 2014b, Chen et al., 2010): increases substance P release

Compound: N#Cc1cc2[nH]c(=O)c(=O)[nH]c2cc1[N+](=O)[O-] [CNQX]
- effect on capsaicin-induced Y1R internalization (Y1 receptor [1]; 10 μM CNQX with 1 μM capsaicin, 10 min, whole slice): decreased the Y1R internalization induced by capsaicin to near control levels
- effect on dorsal root capsaicin-induced Y1 internalization (Y1 receptor [4]; slice superfused with 10 μM CNQX 10 min, 1 μM capsaicin on dorsal root): blocked; also recorded: eliminated the effect of capsaicin

Compound: [Cl-].[K+] [KCl]
- neurons with Y1 receptor internalization, KCl (Y1 receptor [1]; 30 mM KCl 2 min, then 8 min aCSF, 35 °C): > 80%
- Y1 receptor internalization / NPY release by chemical stimulus, summary (Y1 receptor [1]): induced Y1 receptor internalization
- opioid release by KCl ([5]; 30 mM KCl, 2 min, spinal cord slices, ref Chen et al., 2008): induced abundant opioid release

Compound: COc1cc(CNC(=O)CCCC/C=C/C(C)C)ccc1O [capsaicin]
- neurons with Y1 receptor internalization, capsaicin (Y1 receptor [1]; 1 μM capsaicin, 10 min, whole slice, 35 °C): approximately 50%
- Y1 receptor internalization / NPY release by chemical stimulus, summary (Y1 receptor [1]): induced Y1 receptor internalization
- Y1 receptor internalization by dorsal root capsaicin (Y1 receptor [4]; 1 μM capsaicin on dorsal root (side chamber), 10 min): induced NPY release; also recorded: evoked substantial Y1 receptor internalization, which was significantly higher than in control slices
- opioid release by capsaicin ([5]; dorsal horn, ref Song and Marvizon, 2003b): not opioid release
- pERK induction [6]: induced pERK only in the galanin and NPY neurons

Compound: Ile-Pro-Ile
- effect on NPY-induced Y1 receptor internalization (Y1 receptor [3]): did not significantly increase NPY-induced Y1 receptor internalization

Compound: Leu-enkephalin
- reduction by peptidases of potency to induce MOR internalization (MOR): two orders of magnitude

Compound: formalin
- pERK induction [6]: induced pERK only in the galanin and NPY neurons

Compound: substance P
- cleavage by peptidases (NK1R): much less readily

Compound: ω-conotoxin MVIIC
- effect on electrically evoked Y1 receptor internalization, ipsilateral (Y1 receptor [7]): decreased
